Assay results reported in paper PMC5599375 (Journal of medicinal chemistry, 2017).
Converted amounts (≈) assume the structure as drawn. “Also recorded” adds a separate entry of the source. Read-outs that look alike come from different tables or passages of the source.

Legend:
HDAC-6 = target: T1, HDAC-6 (Homo sapiens, UniProt Q9UBN7); assay: HDAC-6 inhibition, fluorescence assay; assay type: biochemical; details: at 10 μM
T1 sequence (Q9UBN7 1-1215): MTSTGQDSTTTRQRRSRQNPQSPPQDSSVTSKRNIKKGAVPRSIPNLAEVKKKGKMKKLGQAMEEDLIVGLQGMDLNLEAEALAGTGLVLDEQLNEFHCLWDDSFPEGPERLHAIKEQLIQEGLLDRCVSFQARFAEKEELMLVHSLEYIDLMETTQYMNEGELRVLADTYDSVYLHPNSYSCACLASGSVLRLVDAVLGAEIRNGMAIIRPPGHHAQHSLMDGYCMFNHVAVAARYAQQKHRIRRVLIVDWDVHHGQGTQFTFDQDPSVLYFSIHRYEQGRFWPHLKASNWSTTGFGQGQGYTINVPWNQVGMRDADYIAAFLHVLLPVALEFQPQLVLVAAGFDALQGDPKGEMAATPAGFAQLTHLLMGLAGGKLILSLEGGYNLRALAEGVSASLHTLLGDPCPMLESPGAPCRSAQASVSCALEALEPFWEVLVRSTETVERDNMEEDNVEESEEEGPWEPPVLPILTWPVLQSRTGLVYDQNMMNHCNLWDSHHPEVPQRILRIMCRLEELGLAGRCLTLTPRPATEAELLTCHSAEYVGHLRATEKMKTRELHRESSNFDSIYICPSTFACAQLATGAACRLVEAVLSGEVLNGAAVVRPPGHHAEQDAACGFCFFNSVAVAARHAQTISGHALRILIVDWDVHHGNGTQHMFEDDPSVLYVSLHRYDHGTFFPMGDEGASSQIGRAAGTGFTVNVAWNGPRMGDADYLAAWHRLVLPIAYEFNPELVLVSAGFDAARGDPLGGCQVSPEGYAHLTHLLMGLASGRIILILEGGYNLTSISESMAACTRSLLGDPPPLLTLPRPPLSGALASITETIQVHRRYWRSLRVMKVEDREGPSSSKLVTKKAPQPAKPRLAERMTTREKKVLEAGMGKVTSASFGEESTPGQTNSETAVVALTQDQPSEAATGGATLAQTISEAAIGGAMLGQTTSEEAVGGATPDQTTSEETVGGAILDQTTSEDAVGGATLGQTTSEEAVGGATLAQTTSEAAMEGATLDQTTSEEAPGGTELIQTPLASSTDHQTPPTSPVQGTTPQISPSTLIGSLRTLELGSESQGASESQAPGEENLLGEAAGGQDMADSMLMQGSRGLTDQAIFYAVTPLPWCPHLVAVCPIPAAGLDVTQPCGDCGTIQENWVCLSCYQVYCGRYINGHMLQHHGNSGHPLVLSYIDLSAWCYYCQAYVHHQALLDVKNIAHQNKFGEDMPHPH
Outline: (§1)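 After 5 min preincubation, 20 μM HDAC substrate 3 was added for 30 min at 37 °C, then developer for 15 min at room temperature. Fluorescence ex 360/em 460 nm was read. No-inhibitor wells were set to 100% and 200 μM SAHA to 0%; run in triplicate.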

HDAC-1 = HDAC-1 (Homo sapiens, UniProt Q13547); assay: HDAC-1 inhibition, fluorescence assay; assay type: biochemical; details: at 10 μM
Outline: as §1

NDM-1 [1] = target: T2, NDM-1 (Klebsiella pneumoniae, UniProt C7C422); assay: NDM-1 IC50 variation with exogenous Zn; assay type: biochemical; details: Figure S3
MMP-2 = target: T3, MMP-2 (Homo sapiens, UniProt P08253); assay: MMP-2 inhibition, OmniMMP fluorogenic substrate; assay type: biochemical; details: at 10 μM
T3 sequence (P08253 110-660): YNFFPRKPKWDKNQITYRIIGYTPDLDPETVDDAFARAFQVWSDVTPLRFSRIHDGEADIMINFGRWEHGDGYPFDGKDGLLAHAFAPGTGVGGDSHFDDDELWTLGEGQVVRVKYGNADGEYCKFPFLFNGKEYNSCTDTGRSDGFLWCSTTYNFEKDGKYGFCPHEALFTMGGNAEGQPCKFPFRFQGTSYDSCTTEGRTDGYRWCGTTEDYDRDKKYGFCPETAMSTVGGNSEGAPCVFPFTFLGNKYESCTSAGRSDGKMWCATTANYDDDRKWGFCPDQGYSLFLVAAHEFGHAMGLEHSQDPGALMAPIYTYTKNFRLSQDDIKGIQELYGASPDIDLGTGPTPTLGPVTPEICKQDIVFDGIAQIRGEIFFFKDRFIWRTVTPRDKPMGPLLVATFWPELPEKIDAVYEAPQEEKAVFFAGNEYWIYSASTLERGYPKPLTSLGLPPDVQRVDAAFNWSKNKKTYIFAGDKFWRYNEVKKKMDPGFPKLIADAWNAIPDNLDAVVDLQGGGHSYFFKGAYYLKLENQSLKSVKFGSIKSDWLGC
Outline: (§2)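 Human recombinant MMP-2 (1.16 U/well) or MMP-12 (0.007 U/well) was preincubated with test compound (1 mM–5 μM range) for 30 min at 37 °C in 50 mM HEPES, 10 mM CaCl2, 0.05% Brij-35, pH 7.5. The reaction was started with 4 μM OmniMMP substrate (Mca-Pro-Leu-Gly-Leu-Dpa-Ala-Arg-NH2), and the fluorescence increase was monitored over 20 min (ex 320/em 400 nm). No-inhibitor wells were set to 100% and 200 μM NSA to 0%; run in triplicate.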

[2] = test system: Zn(II)-dependent metalloenzymes (HDACs, MMPs, CAs); assay: Panel of Zn; assay type: biochemical; details: 50 – 100 μM; data not shown
HEK293 cells = assay: Cytotoxicity assay; assay type: cell-based, human; details: concentrations relevant to the MIC studies; 4 and 24 h
NDM-1 [3] = target: T2, NDM-1; assay: NDM-1 IC50, fluorescent fluorocillin assay; assay type: biochemical
[4] = target: Human carbonic anhydrase II (Homo sapiens, UniProt P00918); assay: hCAII inhibition, p-nitrophenyl acetate assay; assay type: biochemical
Outline: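 Esterase activity was started with 500 μM p-nitrophenyl acetate and followed at 405 nm for 15 min. No-inhibitor wells were set to 100% and 50 μM benzene sulfonamide to 0%; run in triplicate.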

[5] = test system: E. coli and K. pneumoniae clinical isolates expressing blaNDM-1; assay: organism not typed; assay type: cell-based
MMP-12 = MMP-12 (Homo sapiens, UniProt P39900); assay: MMP-12 inhibition, OmniMMP fluorogenic substrate; assay type: biochemical; details: at 10 μM
Outline: as §2

NDM-1 [6] = target: T2, NDM-1; details: for Zn(II) content of NDM-1 after incubation and dialysis: NDM-1 8 μM, 50 mM HEPES pH 7.5
NDM-1 [7] = target: T2, NDM-1; assay type: binding; details: 2 μM NDM-1, up to 32 μM compound
[8] = Control titration of L-tryptophan fluorescence; details: 2 μM L-tryptophan
[9] = test system: clinical K. pneumoniae isolates expressing blaNDM-1; assay: microbe, parasite or virus in culture; assay type: cell-based; details: Klebsiella pneumoniae
[10] = test system: clinical E. coli isolates expressing blaNDM-1; assay: microbe, parasite or virus in culture; assay type: cell-based; details: Escherichia coli

T2 sequence (C7C422 29-270 limits assumed): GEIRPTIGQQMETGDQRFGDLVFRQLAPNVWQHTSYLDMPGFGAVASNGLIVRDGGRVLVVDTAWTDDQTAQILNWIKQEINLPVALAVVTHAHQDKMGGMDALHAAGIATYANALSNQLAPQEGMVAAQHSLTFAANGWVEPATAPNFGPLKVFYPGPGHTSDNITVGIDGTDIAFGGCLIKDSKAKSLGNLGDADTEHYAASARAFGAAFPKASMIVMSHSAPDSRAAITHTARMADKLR
HDAC-1, sequence (Q13547 whole entry): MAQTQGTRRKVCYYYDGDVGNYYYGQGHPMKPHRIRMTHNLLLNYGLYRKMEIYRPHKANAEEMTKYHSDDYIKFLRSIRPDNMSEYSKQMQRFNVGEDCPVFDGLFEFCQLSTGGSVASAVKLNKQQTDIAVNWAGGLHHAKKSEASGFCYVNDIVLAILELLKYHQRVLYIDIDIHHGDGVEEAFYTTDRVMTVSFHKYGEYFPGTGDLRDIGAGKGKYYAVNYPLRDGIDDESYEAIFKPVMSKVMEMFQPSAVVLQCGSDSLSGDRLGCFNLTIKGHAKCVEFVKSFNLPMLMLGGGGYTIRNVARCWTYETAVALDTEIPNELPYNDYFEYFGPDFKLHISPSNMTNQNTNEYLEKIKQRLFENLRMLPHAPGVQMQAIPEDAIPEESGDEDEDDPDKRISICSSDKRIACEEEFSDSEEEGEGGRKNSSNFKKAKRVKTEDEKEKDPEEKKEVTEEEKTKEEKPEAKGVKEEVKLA
MMP-12, sequence (P39900 106-470): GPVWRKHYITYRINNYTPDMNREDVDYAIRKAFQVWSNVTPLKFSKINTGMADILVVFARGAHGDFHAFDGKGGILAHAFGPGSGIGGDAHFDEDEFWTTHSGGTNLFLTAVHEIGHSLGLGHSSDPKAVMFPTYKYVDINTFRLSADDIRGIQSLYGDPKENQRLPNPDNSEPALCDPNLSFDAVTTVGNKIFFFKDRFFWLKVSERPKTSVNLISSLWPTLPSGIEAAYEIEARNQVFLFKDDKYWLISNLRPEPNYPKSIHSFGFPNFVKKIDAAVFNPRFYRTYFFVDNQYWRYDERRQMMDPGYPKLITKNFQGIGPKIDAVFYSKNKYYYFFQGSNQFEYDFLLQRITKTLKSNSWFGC

In the case of `Nc1cccc(-c2cc(C(=O)O)nc(C(=O)O)c2)c1` [Compound 36, 4-(3-Aminophenyl)pyridine-2,6-dicarboxylic acid], the “Percent inhibition of HDAC-6” value (HDAC-6) is reported as “did not show inhibition; also recorded: No inhibition”, the “Percent inhibition of HDAC-1” value (HDAC-1) is reported as “did not show inhibition; also recorded: No inhibition” and the “effect of exogenous Zn(II) in the assay buffer on NDM-1 inhibition” value (NDM-1 [1]) is reported as “little impact on the IC50 value”. For the same compound, the “Percent inhibition of MMP-2” value (MMP-2) was “some inhibition”, the “inhibition of Zn(II) metalloenzymes at higher concentrations” value [2] was < 50% and the “toxicity to HEK293 cells (growth, morphology, viability)” value (HEK293 cells) was “not adversely effected; also recorded: did not exhibit cytotoxicity; also recorded: no toxicity was observed”. The ligand efficiency (NDM-1 [3]) was 0.5 kcal/mol/non-H atom, the “fold improvement in inhibition compared to DPA” value (NDM-1 [3]; fluorescent assay) was 4 fold and the “selectivity for NDM-1 over human CAII” value [4] was “at least 500 fold”. The “Percent inhibition of hCAII” value ([4]; at 10 μM) was “did not show inhibition; also recorded: No inhibition”, the “effect on bacterial growth of compound alone” value ([5]; 36 alone (100 mg/L), all E. coli and K. pneumoniae strains) was “no effect on growth” and the “Percent inhibition of MMP-12” value (MMP-12) was “some inhibition”. For the same compound, the “Zn(II) content of NDM-1 after incubation and dialysis” value (“Zn(II) content” below) (NDM-1 [6]) was “no significant removal of Zn(II)”, the “Zn(II) removed from NDM-1” value (NDM-1 [6]; ~24 μM compound) was 10–20% and the “quenching of intrinsic tryptophan fluorescence of NDM-1” value (NDM-1 [7]) was 50–60%.
In the case of `O=C(O)c1cccc(C(=O)O)n1` [DPA, 2,6-dipicolinic acid], the “effect of exogenous Zn(II) in the assay buffer on NDM-1 inhibition” value (NDM-1 [1]) is reported as “diminishes the inhibition activity” and the “Zn(II) content” value (NDM-1 [6]) is reported as “significant loss in Zn(II) content”.
For `O=C(O)CN(CCN(CC(=O)O)CC(=O)O)CC(=O)O` [EDTA, ethylenediaminetetraacetic acid], the “reduction of fluorescence emission of L-tryptophan” value [8] was “no change”.
In the case of `C[C@@H](O)[C@H]1C(=O)N2C(C(=O)O)=C(SCCN=CN)C[C@H]12` [Imipenem, imipenem], the MIC ([9]; read-out: MIC, imipenem, K. pneumoniae isolate Cm1.62) is reported as 16 µg/mL (≈ 53.4 µM), the MIC ([9]; read-out: MIC, imipenem, K. pneumoniae isolate Cm1.63) is reported as 8 µg/mL (≈ 26.7 µM) and the MIC ([9]; read-out: MIC, imipenem, K. pneumoniae isolate Pd1.48) is reported as 8 µg/mL (≈ 26.7 µM). The MIC ([9]; read-out: MIC, imipenem, K. pneumoniae isolate Pd1.49) was 4 µg/mL (≈ 13.4 µM), the MIC ([9]; read-out: MIC, imipenem, K. pneumoniae isolate Pd1.50) was 8 µg/mL (≈ 26.7 µM) and the MIC ([9]; read-out: MIC, imipenem, K. pneumoniae isolate Pd1.53) was 8 µg/mL (≈ 26.7 µM). The MIC ([9]; read-out: MIC, imipenem, K. pneumoniae isolate Pd1.54) was 8 µg/mL (≈ 26.7 µM), the MIC ([9]; read-out: MIC, imipenem, K. pneumoniae isolate Pd1.55) was 8 µg/mL (≈ 26.7 µM) and the MIC ([5]; read-out: MICs of imipenem alone) was 4 to 16 µg/mL (≈ 13.4 to 53.4 µM). The MIC ([10]; read-out: MIC, imipenem, E. coli isolate Ah8.71) was 16 µg/mL (≈ 53.4 µM), the MIC ([10]; read-out: MIC, imipenem, E. coli isolate Ah8.73) was 16 µg/mL (≈ 53.4 µM) and the MIC ([10]; read-out: MIC, imipenem, E. coli isolate Ah8.75) was 16 µg/mL (≈ 53.4 µM). For the same compound, the MIC ([10]; read-out: MIC, imipenem, E. coli isolate Ch8.68) was 16 µg/mL (≈ 53.4 µM), the MIC ([10]; read-out: MIC, imipenem, E. coli isolate Ch8.69) was 4 µg/mL (≈ 13.4 µM) and the MIC ([10]; read-out: MIC, imipenem, E. coli isolate Ch8.70) was 16 µg/mL (≈ 53.4 µM). For the same compound, the MIC ([10]; read-out: MIC, imipenem, E. coli isolate Ch8.72) was 16 µg/mL (≈ 53.4 µM).
With `C[C@H](CS)C(=O)N1CCC[C@H]1C(=O)O` [L-Captopril] the “reduction of fluorescence emission of L-tryptophan” value [8] was “no change” and the “Zn(II) content” value (NDM-1 [6]) was “did not change”.
